Assay outcomes: PubChem BioAssay, several laboratories
ABHD4 inh = inhibits mouse alpha/beta hydrolase domain 4; Q8VD66; purified mABHD4, FP-Rh probe fluorescence polarization; inhibition, % at 8.92 µM; 0.54% of 370,000 active;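 active = inhibition exceeding the mean over every tested compound plus 3 SD, cut at about 30% in these data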
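Test system: mABHD4 protein; Read-out basis: % inhibition; Incubation: 45 min + 60 min at 25 °C; Repeats: single replicate; Technique: fluorescence polarization with parallel and perpendicular emission, 525/598 nm; Compound: 8.92 µM, single dose; Benchmarks: full inhibition S159A mutant plus DMSO, zero as sample-well median.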
HTRA1 inh = inhibitors of human serine peptidase HTRA1. AID 504803. recombinant HTRA1, FP-rhodamine activity-based probe, fluorescence polarization. 0.5% of 340,000 active. inhibition, % at 5.96 µM; in the data active = inhibition above about 36%
Target sequence (Q92743 whole entry, looked up): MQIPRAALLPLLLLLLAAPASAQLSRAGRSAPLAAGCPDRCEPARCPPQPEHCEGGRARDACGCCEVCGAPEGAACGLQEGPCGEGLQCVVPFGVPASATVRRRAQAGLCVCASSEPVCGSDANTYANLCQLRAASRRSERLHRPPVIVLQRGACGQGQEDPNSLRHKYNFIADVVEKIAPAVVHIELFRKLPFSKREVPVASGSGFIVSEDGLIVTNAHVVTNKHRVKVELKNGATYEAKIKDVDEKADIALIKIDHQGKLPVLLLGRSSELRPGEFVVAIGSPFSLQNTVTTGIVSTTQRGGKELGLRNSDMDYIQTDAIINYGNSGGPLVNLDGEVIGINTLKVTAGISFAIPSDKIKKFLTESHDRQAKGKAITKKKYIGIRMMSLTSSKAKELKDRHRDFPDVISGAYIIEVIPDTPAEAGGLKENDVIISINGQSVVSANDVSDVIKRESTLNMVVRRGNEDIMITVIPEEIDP
PRMT1 FP inh = inhibitors of human PRMT1; inhibition, % at 2.79 µM; 1.3% of 370,000 active; recombinant PRMT1, activity-based probe fluorescence polarization;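 active = inhibition above about 21% made by adding two undisclosed values, limit read from the data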
TCR-CD3 inh = blocks the human TCR-CD3 interaction; TAMRA-labeled TCR probe fluorescence, biochemical; inhibition, % at 9.4 µM; 0.37% of 360,000 active; in the data active = inhibition above about 19%;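 also: recombinant mutant TCR 2C K166C tagged with TAMRA read by polarization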
ATG4B inh = blocks human ATG4B protease cleavage of LC3 substrate | inhibition, % at 8.33 µM | ATG4B cleavage of LC3-PLA2, NBD-HPC fluorescence, 1 h | 0.51% of 340,000 active | AID 504462; in the data active = inhibition above about 40%
SIAE primary = inhibitors of human sialic acid acetylesterase SIAE | Q9HAT2 | SIAE FP-Rh probe binding, fluorescence polarization | inhibition, % at 9.66 µM | 0.69% of 370,000 active | AID 1053197;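 active = inhibition above a cutoff: mean of compounds within the control limits plus 3 SD of those, cut at about 17% in these data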
ATG4B confirm = confirmation of human ATG4B inhibitors | shares compounds with ATG4B inh | AID 504757 | inhibition, % at 8.33 µM | 92% of 320 active | ATG4B protease fluorescent substrate cleavage assay; in the data active = inhibition above about 39%
PLA2 ctr = counter-screen for ATG4B inhibitors: human phospholipase A2 | shares compounds with ATG4B inh | 66% of 1,600 active | purified PLA2, NBD-C6-HPC fluorescence, 45 min | AID 588402 | inhibition, % at 8.33 µM; in the data active = inhibition above about 50%
Target sequence (P04054 whole entry, looked up): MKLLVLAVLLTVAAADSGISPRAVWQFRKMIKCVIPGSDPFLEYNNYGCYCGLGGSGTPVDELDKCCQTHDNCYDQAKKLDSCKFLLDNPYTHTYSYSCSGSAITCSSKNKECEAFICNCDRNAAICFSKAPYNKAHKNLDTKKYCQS
Of the large screens only hits and unclear results are named; the others gave an inactive call (follow-up assays come after a bar, where shown). Hits are enriched below; roughly 2.9% of the tested compounds scored in any of these assays.

O=C1[C@H]2C[C@@]3(n4ccc5ccccc54)c4ccccc4N(S(=O)(=O)c4ccccc4)[C@H]3N2C(=O)CN1Cc1ccccc1	none (no result: HTRA1 inh, TCR-CD3 inh, ATG4B inh)
Cn1cccc1C(=O)N1CCN(S(=O)(=O)c2ccc(Br)s2)CC1	none (no result: HTRA1 inh, TCR-CD3 inh, ATG4B inh)
O=C(CCCC(=O)N1CCN(c2ccc([N+](=O)[O-])cc2)CC1)c1ccccc1	none
C=CCc1cccc(C=NNC(=O)c2ccco2)c1O	none (no result: HTRA1 inh, TCR-CD3 inh, ATG4B inh)
CC(=O)Nc1ccc(S(=O)(=O)Nc2nc3ccccc3nc2Nc2ccc3ccccc3c2)cc1	ATG4B inh 48 | PLA2 ctr 58
C[C@@H]1CN([C@H](C)CO)C(=O)c2cc(NC(=O)Cc3ccccc3)ccc2O[C@H]1CN(C)Cc1ccc(Oc2ccccc2)cc1	ATG4B inh 56 | PLA2 ctr 68
NC(=O)c1ccc(Oc2ccc(Cl)cc2)c([N+](=O)[O-])c1	ATG4B inh 59 | PLA2 ctr 58
CCOC(=O)N[C@@H](Cc1cccnc1)C(=O)N1CCC[C@H]1C(=O)NCCc1ccccc1Cl	none (no result: HTRA1 inh, ATG4B inh)
CCc1ccc2oc(-c3ccc(OC)cc3)cc(=Nc3cccc(C(=O)O)c3)c2c1	ATG4B inh 81 | PLA2 ctr 80
Cc1sc2nc(C(C)C)nc(SCC(=O)N3CCN(C(=O)c4ccco4)CC3)c2c1C	ATG4B inh 47 | PLA2 ctr 57
O=C(C1CCCN1S(=O)(=O)c1ccc(Br)s1)N1CCc2ccccc2C1 (centres undefined)	none (no result: HTRA1 inh, TCR-CD3 inh, ATG4B inh)
O=C(OC12CCCN(C1)/C(=C/c1cccnc1)C2)C1CCCCC1 (centres undefined)	none (no result: HTRA1 inh, TCR-CD3 inh, ATG4B inh)
CCCCOc1ccc(-c2c(C#N)c(N)nc(SCC(N)=O)c2C#N)cc1	ATG4B inh 53 | PLA2 ctr 58
CC(=O)OC(C(=O)NC1CCCCC1)c1cccc(F)c1 (centres undefined)	none
CCOc1ccc(NCc2ccccc2OCc2cccc(F)c2)cc1	ATG4B inh 46 | ATG4B confirm 60 | PLA2 ctr inactive
O=C1CCC[C@H]2C[C@H](NCc3ccc(Br)cc3)CC[C@]23CCCN13	none (no result: HTRA1 inh, TCR-CD3 inh, ATG4B inh)
CC(C)CCn1c2ccccc2c2cc(CC(N)=O)ccc21	ATG4B inh 68 | PLA2 ctr 77
NC(=O)c1ccc(Oc2ccc3c(c2)CCC3)c([N+](=O)[O-])c1	ATG4B inh 80 | PLA2 ctr 85
Oc1[nH]c2ccccc2c1N=Nc1ccccc1Cl	none
Cc1ccc(-n2c(C)cc(=O)cc2C)c(C)c1	none
O=C(O)CC/C(=C\c1ccc(Cl)c([N+](=O)[O-])c1)c1nc2ccccc2s1	ATG4B inh 49 | ATG4B confirm 64 | PLA2 ctr inactive
Cc1ccc(C)c(Oc2cc(NC(=O)CCCn3nc(C)c([N+](=O)[O-])c3C)cc([N+](=O)[O-])c2)c1	ATG4B inh 65 | PLA2 ctr 64
CC(=O)Nc1nc2ncccn2c1-c1ccccc1	none (no result: HTRA1 inh, TCR-CD3 inh, ATG4B inh)
Cc1ccc2nc(-c3ccc(NC(=O)CSc4nnc(-c5cc(C)[nH]n5)n4N)cc3)sc2c1	none (no result: HTRA1 inh, TCR-CD3 inh, ATG4B inh)
Cc1ccc(-n2ccnc(SCC(=O)NC3CCCC3)c2=O)cc1F	none
C=C1[C@@H]2CC[C@H]3[C@]4(C)[C@@H](O)CC[C@@](C)(C(=O)OC)[C@H]4C[C@H](O)[C@]3(C2)[C@H]1O	none (no result: HTRA1 inh, TCR-CD3 inh, ATG4B inh)
CC(C)(C)n1cnc2cc(NCc3cccs3)ccc21	none
COC(=O)[C@H]1C[C@@]2(C)c3ccccc3N(S(=O)(=O)c3ccccc3)[C@H]2N1C(=O)CNC1CCCCC1	none (no result: HTRA1 inh, TCR-CD3 inh, ATG4B inh)
O=C1C(=C(c2ccccc2)c2ccccc2)Nc2ccccc21	ATG4B inh 43 | PLA2 ctr 50
CC(C)c1ccc(/C=C/C(=O)N2CCc3ccccc3C2)cc1	ATG4B inh 59 | PLA2 ctr 63
CCC1CCCCN1C(=O)n1ncc(C(O)(c2ccccc2)c2ccccc2)n1 (centres undefined)	none (no result: HTRA1 inh, TCR-CD3 inh, ATG4B inh)
C[C@@H]1/C=C/CC(=O)N[C@H](c2cccc(Br)c2)[C@H](C)/C=C/CC(=O)N[C@@H]1c1cccc(Br)c1	none (no result: HTRA1 inh, TCR-CD3 inh, ATG4B inh)
CC(C)C(NC(=O)[C@H](Cc1ccccc1)NC(=O)OCc1ccccc1)P(=O)(O)OC(Cc1ccccc1)C(=O)O (some centres undefined)	none (no result: HTRA1 inh, TCR-CD3 inh, ATG4B inh)
CCOc1cc(CCNC(=O)c2cc3sccc3n2CC)ccc1OC	none (no result: HTRA1 inh, TCR-CD3 inh, ATG4B inh)
O=S(=O)(CC1NCCc2ccccc21)NCc1ccccc1 (centres undefined)	none (no result: HTRA1 inh, TCR-CD3 inh, ATG4B inh)
Cc1ccc(Oc2cc(NC(=O)CCCn3nc([N+](=O)[O-])cc3C)cc([N+](=O)[O-])c2)cc1	ATG4B inh 67 | PLA2 ctr 65
O=C(COC(=O)c1ncc(Cl)c(Cl)c1Cl)c1ccc(Cl)s1	none | PLA2 ctr inactive
COc1cccc(N2CC(=O)N(c3cccc(OC)c3)CC2=O)c1	none
Cc1nc(NS(=O)(=O)c2ccc(Br)cc2)c2c3c(sc2n1)CCC3	ATG4B inh 68 | PLA2 ctr 72
CC(C)CCOc1ccc(C(CC(N)=O)C(=O)O)cc1 (centres undefined)	none
CCCCOc1ccc(-c2cn3ccccc3n2)cc1[N+](=O)[O-]	ATG4B inh 45 | PLA2 ctr inactive
O=S(=O)(c1ccc(Br)s1)N1CCC(c2nc3ccccc3o2)CC1	none (no result: HTRA1 inh, TCR-CD3 inh, ATG4B inh)
O=C(N/N=C/c1ccccc1Cl)c1nc2ccc([N+](=O)[O-])cc2c(=O)[nH]1	ATG4B inh 41 | ATG4B confirm 66 | PLA2 ctr inactive
Cc1ccccc1Cn1cc(NC(=O)CSc2nc3c(c(C(F)(F)F)n2)CCc2ccccc2-3)cn1	ATG4B inh 78 | PLA2 ctr 73
Cc1ccccc1OCC(=O)Nc1cc(S(=O)(=O)N2CCCCC2)ccc1N1CCN(C)CC1	ATG4B inh 46 (no result: HTRA1 inh) | PLA2 ctr 50
COCc1cc(N2CCN(C(=O)OC(C)(C)C)C[C@H]2C)ccc1N1CCS(=O)(=O)CC1	none (no result: HTRA1 inh, ATG4B inh)
O=C(/C=C/c1ccc(Cl)cc1Cl)N1CCN(c2ccccc2[N+](=O)[O-])CC1	ATG4B inh 53 | PLA2 ctr 60
CCn1c(SCC(=O)Nc2oc(-c3ccccc3)c(-c3ccccc3)c2C#N)nnc1-c1ccco1	ATG4B inh 61 | PLA2 ctr 68
COC(=O)[C@@]12CCCCC=C1N(CCc1ccc(Cl)cc1)C(=O)[C@H]2CC(=O)NCc1ccc(C)o1	none (no result: HTRA1 inh, TCR-CD3 inh, ATG4B inh)
CCOC(=O)c1c(NC(=O)CSc2ccccc2C(=O)O)sc(C)c1C	none
CC1CCCCN1C(=O)COC(=O)CNC(=O)c1ccc(Cl)cc1Cl (centres undefined)	none
O=C(c1cc(C2CC2)on1)N(C1CCCCC1)C1CCOCC1	none (no result: HTRA1 inh, TCR-CD3 inh, ATG4B inh)
CC(=O)Nc1cccc(C(=O)/C=C/c2ccc(F)cc2)c1	none
COC(=O)C1=C(C)N(Cc2cccnc2)C(=O)/C1=C\c1sccc1C	ATG4B inh 42 | PLA2 ctr 54
Cc1ccc(C)c(CNC(=O)Nc2ccccc2)c1	ATG4B inh 49 | PLA2 ctr 51
COCCNC(=O)CN1C(=O)NC2(CCOc3ccccc32)C1=O (centres undefined)	none
